Legend:
[1] = test system: Jurkat T cell leukemia cells; details: previous studies; cited from earlier work
Jurkat or H522 cells = assay: 2-[1-14C]-deoxy-D-glucose uptake; assay type: cell-based, human; details: three hours exposure, Jurkat and H522
Procedure, shortened: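 Jurkat or H522 cells in RPMI 1640 + 10% FCS + 50 μg/ml gentamycin at 100,000/ml, treated immediately with DMSO vehicle or test compound for 3 h. Washed in glucose-free RPMI, 30 min with inhibitor, then 1 h with 14C-2-deoxyglucose (0.1 μCi/μl stock). Ice-cold washes, 0.5% SDS lysis, scintillation counting; counts normalized to BCA protein.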

Jurkat and H522 cells [2] = assay: Intracellular ATP bioluminescence assay; assay type: cell-based, human; details: three hours exposure, Jurkat and H522
Procedure, shortened: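 After plating at 1×10^5 cells/well (24 h, 37°C, 5% CO2) and 3 h test compound exposure, adherent cells were washed with cold PBS, lysed in passive lysis buffer and scraped. One freeze (−80°C)/thaw (37°C) cycle, cleared at 4°C. ATP read by firefly luciferase/D-luciferin luminescence at 560 nm against an ATP standard curve, as nmol/mg BCA protein.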

[3] = test system: Jurkat T cell leukemia cells; assay: Annexin V / propidium iodide flow cytometry; assay type: cell-based, human; details: 20 μM, five hours
[4] = test system: Jurkat T cell leukemia cells; assay: Cell viability, trypan blue exclusion; assay type: cell-based; details: Homo sapiens, 48 h, read-out: IC50 cytotoxic effects (viability)
[5] = Pharmacokinetic profile after IV administration; assay type: in vivo, female C57Bl/6 mice; details: plasma
Procedure, shortened: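 Test compound was given IV to female C57Bl/6 mice, with 8 time points and 3 animals per time point. Plasma was extracted with acetonitrile and analysed by LC-MS/MS on a polar reverse-phase column with a 0.5% formic acid acetonitrile/water mobile phase. Tmax, Cmax, volume of distribution, half-life, clearance, AUCs and MRT were calculated from the concentration–time data.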

[6] = test system: H522 human lung adenocarcinoma cells; assay: Cell viability, trypan blue exclusion; assay type: cell-based; details: NCI-H522, 48 h, read-out: IC50 cytotoxic effects (viability)
[7] = molecular target: recombinant human PFKFB3 protein (Homo sapiens, UniProt Q16875); assay: Recombinant PFKFB3 kinase assay; assay type: biochemical
Sequence of recombinant human PFKFB3 protein (Q16875 whole entry): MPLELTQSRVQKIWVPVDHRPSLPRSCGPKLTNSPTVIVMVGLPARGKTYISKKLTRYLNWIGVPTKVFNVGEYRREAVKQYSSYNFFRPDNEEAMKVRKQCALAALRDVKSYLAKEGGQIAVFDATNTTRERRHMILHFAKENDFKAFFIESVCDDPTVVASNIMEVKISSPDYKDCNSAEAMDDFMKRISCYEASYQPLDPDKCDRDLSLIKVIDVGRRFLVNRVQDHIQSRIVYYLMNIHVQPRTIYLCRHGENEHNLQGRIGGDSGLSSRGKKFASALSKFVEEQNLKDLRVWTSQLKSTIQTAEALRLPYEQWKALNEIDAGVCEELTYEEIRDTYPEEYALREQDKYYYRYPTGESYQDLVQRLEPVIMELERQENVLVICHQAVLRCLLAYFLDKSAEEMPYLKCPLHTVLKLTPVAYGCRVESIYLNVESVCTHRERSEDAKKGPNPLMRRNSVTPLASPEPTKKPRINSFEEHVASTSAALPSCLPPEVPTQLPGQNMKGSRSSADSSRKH

Jurkat and H522 cells [8] = assay: F26BP measurement in cells; assay type: cell-based, human; details: three hours exposure
Procedure, shortened: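 Cells plated at 1×10^5/well, 24 h in RPMI or DMEM (5% CO2, 37°C), then exposed to test compound for 3 h. Cells triturated, washed twice in PBS, dissolved in […] NaOH. F26BP measured by coupled enzyme reaction and normalized to BCA protein. Triplicate or quadruplicate; unpaired two-tailed t-test.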

[9] = female, C57Bl/6, mouse, iv, 5 mg/kg

- AUC0-inf ([5]; IV, C57Bl/6 mice): 36 ng/h/mL
- Cmax [5, 9]: 113 ng/mL
- clearance [5, 9]: 2310 mL/min/kg
- half-life [5, 9]: 18 min
- IC50 [7]: 22.9 µM
Compound: O=C(C=Cc1cccnc1)c1ccncc1 [3PO, 3-(3-pyridinyl)-1-(4-pyridinyl)-2-propen-1-one, reference compound]
- concentrations that caused cell death [1]: > 10 µM
- effect on glucose uptake (14C-2DG) (Jurkat or H522 cells): reduced
- effect on intracellular ATP (Jurkat and H522 cells [2]): reduced
- cells undergoing early apoptosis (Annexin V+/PI−) [3]: increased
- IC50 [4]: 7.2 µM
- IC50 [6]: 5.57 µM
- effect on F26BP (Jurkat and H522 cells [8]): reduced

From PMC3742633 (Molecular cancer therapeutics, 2013)
